A selection: hits, their analogues and other compounds. The true share with any hit is near 4.3%.
MC4R antagonist: antagonists of human melanocortin 4 receptor (MC4R); P32245; MC4R-expressing cells, MTII-stimulated cAMP, LANCE TR-FRET; hit rate 0.48% among 360,000; AID 540295; inhibition, % at 6.5 µM;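 active = inhibition above its plate's cutoff, the mean of tested wells on that plate plus 3 SD, cut at about 29% in these data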;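 note: 0% = Melanotan II alone and 100% = Melanotan II plus saturating MCL0020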
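system = U2OS cells with stable human MC4R expression | also added = Melanotan II challenge after compound preincubation | dosing = one concentration, 6.5 µM nominal | incubation = compound 30 min, challenge 1 h, detection 1 h | measured by = TR-FRET with Eu-cAMP and labeled anti-cAMP, 671 nm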
TAAR1 antagonist: antagonists of human TAAR1; hit rate 1.5% among 360,000; Q96RJ0; CHO RD-HGA16 TAAR1, Fluo-8 calcium fluorescence, antagonist; inhibition, % at 3 µM; AID 624466;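 active = inhibition above a per-plate cutoff, the mean inhibition of test compounds on that plate plus 3 SD, cut at about 49% in these data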;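 note: 0% = DMSO plus EC80 beta-PEA response and 100% = DMSO alone without agonist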
Target sequence (Q96RJ0 whole entry, looked up): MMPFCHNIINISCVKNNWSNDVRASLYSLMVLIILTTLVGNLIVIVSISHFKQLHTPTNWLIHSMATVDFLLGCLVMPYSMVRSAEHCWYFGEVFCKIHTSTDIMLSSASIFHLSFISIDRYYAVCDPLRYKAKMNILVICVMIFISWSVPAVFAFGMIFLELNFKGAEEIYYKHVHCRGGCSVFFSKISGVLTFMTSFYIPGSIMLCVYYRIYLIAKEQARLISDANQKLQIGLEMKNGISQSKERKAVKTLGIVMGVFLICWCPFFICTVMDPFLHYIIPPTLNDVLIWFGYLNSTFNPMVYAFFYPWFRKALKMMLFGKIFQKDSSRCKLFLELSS
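System: RD-HGA16 CHO cells with stable hTAAR1 and Gα16 | Probe or stimulus: EC80 β-phenethylamine stimulus | Dosing: 3 µM, single point | Times: Dye loading 75 min at 37 °C, then 30 min room temperature | Measured by: Fluo-8 calcium-sensitive fluorescence | Read-out basis: % inhibition of agonist calcium response | Replicates: n of 1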
Beta2AR agonist: agonists of human beta-2 adrenergic receptor inducing internalization; Am2.2-beta2AR cells, FAP receptor internalization, flow cytometry; response, % (no concentration beside the values); hit rate 0.43% among 340,000; AID 504454;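 active = response above a set limit, near 3 SD of response in nonfluorescent compounds, cut at about 42% in these data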
TAAR1 agonist: agonists of human TAAR1; CHO RD-HGA16 TAAR1, Fluo-8 calcium fluorescence; vehicle wells 0%, saturating PEA agonist 100%; Q96RJ0; hit rate 0.99% among 360,000; activation, % at 3 µM;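 active = activation above the mean activation of all test compounds in the run plus 3 SD, cut at about 38% in these data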
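System: CHO-derived RD-HGA16 cells with stable Gα16 and human TAAR1 / Times: 17-24 h plating, Fluo-8 75 min 37 °C, 30 min RT / Technique: calcium-sensitive Fluo-8 signal, excitation 470-495, emission 515-575 nm / Measure: % activation relative to PEA EC100 response / Benchmarks: DMSO and PEA EC100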
MC4R ag barr: agonists of human melanocortin 4 receptor (MC4R) beta-arrestin. P32245. U2OS MC4R beta-arrestin complementation, luminescence; percent of melanotan II response, DMSO zero. activation, % at 8.9 µM. hit rate 0.98% among 360,000. AID 540308;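 active = activation above a per-plate cutoff, the mean activation of sample wells on that plate plus 3 SD, cut at about 8% in these data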
m5-HT2A agonist: activates the mouse 5-HT2A serotonin receptor | P35363 | CHO-K1 mHTR2A beta-arrestin complementation, luminescence; percent of 30 µM serotonin response | activation, % at 7.6 µM | hit rate 0.66% among 360,000;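 active = activation above a run cutoff, the mean activation of all tested compounds plus 3 SD, cut at about 14% in these data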;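 note: 0% = plate median of compound wells and 100% = 30 µM serotonin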
MOR ag counter: counter-screen for mouse HTR2A agonists: human mu opioid receptor agonists | shares compounds with m5-HT2A agonist | U2OS OPRM1 beta-arrestin PathHunter, luminescence; DMSO 0%, DAMGO 9.3 µM 100% | activation, % at 9.3 µM | hit rate 5.3% among 2,300 | AID 624380;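 active = mean activation above the mean of DMSO-only wells plus 3 SD, cut at about 0.5% in these data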
m5-HT2A ag conf: mouse HTR2A agonism confirmed; CHO-K1 PathHunter beta-arrestin recruitment, luminescence; DMSO 0%, 30 µM serotonin 100%; shares compounds with m5-HT2A agonist; AID 624381; activation, % at 7.6 µM; hit rate 19% among 2,300;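 active = mean activation across triplicates above the hit threshold derived in the original primary screen, cut at about 15% in these data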
nonsel antag count: nonselective antagonist in TAAR1 antagonist counter-screen; shares compounds with TAAR1 antagonist; counterscreen cell line, calcium fluorescence, antagonist mode; inhibition, % at 3 µM; hit rate 77% among 2,400; in the data active = inhibition above about 22%;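 note: CHO-Ga16 host cells stimulated with ATP at an EC80 level; 0% = agonist EC80 plus vehicle and 100% = vehicle without agonist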
TAAR1 ant conf: human TAAR1 antagonism, confirmed | shares compounds with TAAR1 antagonist | TAAR1-expressing cells, fluorescence antagonist read-out | inhibition, % at 3 µM | hit rate 40% among 2,400 | AID 651785; in the data active = inhibition above about 49%;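 note: CHO-Ga16 host cells challenged with agonist PEA near its EC80; 0% = agonist at EC80 plus vehicle and 100% = vehicle with no agonist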
Ga16 ag counter: nonselective Ga16 agonist in TAAR1 antagonist counter-screen; Ga16-expressing cells, calcium fluorescence, agonist counterscreen; activation, % at 3 µM; hit rate 18% among 2,400; AID 651953; shares compounds with TAAR1 antagonist; in the data active = activation above about 12%;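 note: 0% = vehicle wells and 100% = saturating stimulus response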
TAAR1 ag count: TAAR1 agonism, antagonist counter-screen | shares compounds with TAAR1 antagonist | hTAAR1 cell line, fluorescence activation, agonist mode | activation, % at 3 µM | hit rate 2% among 2,400 | AID 651955; in the data active = activation above about 37%;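 note: CHO cells stably expressing TAAR1 with calcium dye readout; 0% = DMSO vehicle and 100% = full agonist response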
* marks the source's active call; other numbers are inactive results.

CC(C)CC(NS(=O)(=O)OCC(Cl)(Cl)Cl)c1ccccc1 (configuration not stated) was read as MC4R antagonist -1.1, TAAR1 antagonist 86.2*, Beta2AR agonist 1.7, TAAR1 agonist 19.9, MC4R ag barr 2.0, m5-HT2A agonist 19.5*, MOR ag counter 0.9*, m5-HT2A ag conf -1.3, nonsel antag count 13.1, TAAR1 ant conf 48.2, Ga16 ag counter 3.8 and TAAR1 ag count 4.9.
`CCN(CC)c1c([N+](=O)[O-])c(=O)n(C)c2ccccc12` gave MC4R antagonist 1.1, TAAR1 antagonist 5.5, Beta2AR agonist -7.5, TAAR1 agonist -0.3, MC4R ag barr 5.5 and m5-HT2A agonist -1.0.
`C#CC[N+]1(CC#Cc2ccccc2)CCCC1` gave MC4R antagonist 1.9, TAAR1 antagonist 6.0, Beta2AR agonist -5.3, TAAR1 agonist 0.9, MC4R ag barr -0.9 and m5-HT2A agonist -4.0.
For COCCN(Cc1ccccc1)C(=O)c1cc(-c2ccc(OC)c(OC)c2)nc2ccccc12 the results were MC4R antagonist 0.9, TAAR1 antagonist 62.2*, Beta2AR agonist 21.3, TAAR1 agonist 4.0, MC4R ag barr 0.5, m5-HT2A agonist 17.2*, MOR ag counter -0.5, m5-HT2A ag conf -1.3, nonsel antag count 26.1*, TAAR1 ant conf 44.6, Ga16 ag counter 5.6 and TAAR1 ag count 8.7.
`COc1cccc(-c2nc(NC3CCCC3)c3ccccc3n2)c1O` gave MC4R antagonist 20.9, TAAR1 antagonist 61.4*, Beta2AR agonist 26.7, TAAR1 agonist 8.2, MC4R ag barr 0.3, m5-HT2A agonist 77.5*, MOR ag counter -0.1, m5-HT2A ag conf 81.2*, nonsel antag count 21.5*, TAAR1 ant conf 52.6*, Ga16 ag counter 7.5 and TAAR1 ag count 12.2.
For COc1cc(/C=C2\SC(=S)N(CCC(=O)Nc3ccccn3)C2=O)cc(OC)c1OC the results were MC4R antagonist 23.0, TAAR1 antagonist 43.9, Beta2AR agonist 5.5, TAAR1 agonist 12.9, MC4R ag barr 3.2 and m5-HT2A agonist -1.8.
COc1ccc(N(C)S(=O)(=O)c2cccc(C(=O)Nc3nc(C)c(C(C)=O)s3)c2)cc1 was read as MC4R antagonist 13.5, TAAR1 antagonist 61.7*, Beta2AR agonist 8.8, TAAR1 agonist 26.8, MC4R ag barr -0.7, m5-HT2A agonist 16.2*, MOR ag counter -0.4, m5-HT2A ag conf 5.5, nonsel antag count 38.3*, TAAR1 ant conf 56.5*, Ga16 ag counter 14.7* and TAAR1 ag count 12.7.
For NC(=O)c1nsc(C(=O)N(c2ccccc2F)C(C(=O)NCc2ccc(F)cc2)c2ccc(O)cc2)c1N (configuration not stated) the results were MC4R antagonist 11.0, TAAR1 antagonist 76.7*, Beta2AR agonist 7.2, TAAR1 agonist 13.7, MC4R ag barr 0.6, m5-HT2A agonist 22.6*, MOR ag counter -0.3, m5-HT2A ag conf 2.2, nonsel antag count 33.9*, TAAR1 ant conf 48.0, Ga16 ag counter 9.9 and TAAR1 ag count 19.0.

Screening data: PubChem, several laboratories
